# Results from ChEMBL document CHEMBL4364291, “Benzylideneacetone Derivatives Inhibit Osteoclastogenesis and Activate Osteoblastogenesis Independently Based on Specific Structure-Activity Relationship” (J Med Chem, 2019).
# Calls of active or inactive are those of the source. No cut-off for these calls is given here.
# Columns and labels:
# BMDM [1] = experiment: Inhibition of RANKL-induced osteoclastogenesis in C57BL/6 mouse bone marrow macrophages assessed as increase in NFkappaB expression at 0.5 uM measured over 5 days by Western blot analysis; format: functional, cell-based
# Outline: (§1)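 C57BL/6 BMM were grown with M-CSF plus RANKL over the course of osteoclastogenesis, treated at 0.5 or 10 μM. NF-κB and NFATc1 were followed by Western blot. The negative control was M-CSF only.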
# BMDM [2] = experiment: Inhibition of RANKL-induced osteoclastogenesis in C57BL/6 mouse bone marrow macrophages assessed as reduction in NFATc1 expression at 0.5 uM measured over 5 days by Western blot analysis; format: functional, cell-based; outline: as §1
# Mus musculus [3] = experiment: Antiosteoporotic activity in ddY mouse model of OVX-induced osteoporosis assessed as increase in cross-sectional thickness in femur bone at 1 mg/kg, po administered once daily via gavage for 4 weeks by microcomputed tomographic analysis; format: functional, organism-based
# Outline: (§2)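 Female ddY mice were ovariectomized. Oral gavage began 1 week after surgery and ran once daily for 28 d. Vehicle was 300 μL PBS containing 0.5% (v/v) DMSO, also given to sham and OVX controls. Mice were then euthanized and femur and tibia fixed for CT imaging. Values are mean ± SD of four mice.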
# Mus musculus [4] = experiment: Antiosteoporotic activity in ddY mouse model of OVX-induced osteoporosis assessed as increase in trabecular number in femur bone at 1 mg/kg, po administered once daily via gavage for 4 weeks by microcomputed tomographic analysis; format: functional, organism-based; outline: as §2
# Mus musculus [5] = experiment: Antiosteoporotic activity in ddY mouse model of OVX-induced osteoporosis assessed as increase in trabecular thickness in femur bone at 1 mg/kg, po administered once daily via gavage for 4 weeks by microcomputed tomographic analysis; format: functional, organism-based; outline: as §2
# [6] = Toxicity in ddY mouse model of OVX-induced osteoporosis assessed as increase in body weight at 1 mg/kg, po administered once daily via gavage for 4 weeks measured 5 weeks post OVX-challenge; format: organism-based; conditions: in vivo, 840 h
# Outline: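 Dosing of ddY mice began one week after ovariectomy: compound in 300 μL of 0.5% (v/v) DMSO-containing PBS by gavage once daily for 28 d. OVX and sham controls received vehicle. Body weight was compared with sham control 5 weeks after OVX.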
# BMDM [7] = experiment: Inhibition of RANKL-induced osteoclastogenesis in C57BL/6 mouse bone marrow macrophages assessed as effect on NFkappaB expression at 10 uM measured over 5 days by Western blot analysis; format: functional, cell-based; outline: as §1
# BMDM [8] = experiment: Inhibition of M-CSF/RANKL-induced osteoclast differentiation in C57BL/6 mouse bone marrow macrophages co-cultured with mouse MC3T3-E1 cells assessed as reduction in multinucleated TRAP+ cells at 10 uM measured on day 6 by TRAP staining-based inverted microscopic analysis; format: functional, cell-based
# Outline: (§3)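 C57BL/6 BMM were cocultured with MC3T3-E1 preosteoblasts in osteoclast and osteoblast differentiation factors. The negative control had M-CSF only. Compound was added at a final 10 μM. TRAP staining and inverted-microscope inspection were done on day 6.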
# BMDM [9] = experiment: Inhibition of M-CSF/RANKL-induced osteoclast differentiation in C57BL/6 mouse bone marrow macrophages co-cultured with mouse MC3T3-E1 cells assessed as reduction in multinucleated TRAP+ cells measured on day 6 by TRAP staining-based inverted microscopic analysis; format: functional, cell-based; outline: as §3
# MC3T3-E1 [10] = experiment: Induction of osteoblast differentiation in mouse MC3T3-E1 cells co-cultured with C57BL/6 mouse bone marrow macrophages assessed as activation of ALP production at 10 uM measured on day 7 relative to control; format: functional
# Outline: (§4)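 MC3T3-E1 cells were cocultured with C57BL/6 BMM in differentiation factors for both cell types, with 10 μM compound, and grown for 21 d. ALP production was measured at 7, 14 and 21 d after coculture induction, relative to untreated cells.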
# MC3T3-E1 [11] = experiment: Induction of osteoblast differentiation in mouse MC3T3-E1 cells co-cultured with C57BL/6 mouse bone marrow macrophages assessed as activation of ALP production at 10 uM measured on day 21 relative to control; format: functional; outline: as §4
# MC3T3-E1 [12] = experiment: Induction of osteoblast differentiation in mouse MC3T3-E1 cells assessed as increase in osteocalcin expression at 50 uM after 7 days by Western blot analysis relative to control; format: functional
# Outline: (§5)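 MC3T3-E1 cells were differentiated with osteoblast differentiation factors, with or without 50 μM compound, for 21 d. The negative control lacked differentiation factors. Osteocalcin in culture medium was measured by Western blot at 7, 14 and 21 d. Values are mean ± SD of three independent experiments.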
# MC3T3-E1 [13] = experiment: Induction of osteoblast differentiation in mouse MC3T3-E1 cells assessed as increase in osteocalcin expression at 50 uM after 21 days by Western blot analysis relative to control; format: functional; outline: as §5
# MC3T3-E1 [14] = experiment: Induction of osteoblast differentiation in ascorbic acid/beta-glycerophosphate-induced mouse MC3T3-E1 cells co-cultured with C57BL/6 mouse bone marrow macrophages assessed as increase in osteocalcin expression at 10 uM measured on day 7 by Western blot analysis; format: functional, cell-based
# Outline: (§6)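 MC3T3-E1 and C57BL/6 BMM cocultures were given osteoblast plus osteoclast differentiation factors, with or without 10 μM compound, for 21 d. The negative control had M-CSF only. Osteocalcin in culture medium was quantified by Western blot at 7, 14 and 21 d.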
# MC3T3-E1 [15] = experiment: Induction of osteoblast differentiation in ascorbic acid/beta-glycerophosphate-induced mouse MC3T3-E1 cells co-cultured with C57BL/6 mouse bone marrow macrophages assessed as increase in osteocalcin expression at 10 uM measured on day 14 by Western blot analysis; format: functional, cell-based; outline: as §6
# MC3T3-E1 [16] = experiment: Induction of osteoblast differentiation in ascorbic acid/beta-glycerophosphate-induced mouse MC3T3-E1 cells co-cultured with C57BL/6 mouse bone marrow macrophages assessed as increase in osteocalcin expression at 10 uM measured on day 21 by Western blot analysis; format: functional, cell-based; outline: as §6
# [17] = Cytotoxicity against human ASC cells after 24 hrs by MTT assay; format: cell-based; conditions: read-out: LD50
# Outline: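 Human adipose-derived mesenchymal stem cells were grown in CB-ADMSC-GM medium at 37 °C under 5% CO2. Cell growth and survival were measured by MTT assay and reported as LD50.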
# AGS = experiment: Antiproliferative activity against human AGS cells after 24 hrs by MTT assay; format: functional; conditions: read-out: LD50 (the source's name)
Structure (SMILES),inhibition (BMDM [1]),inhibition (BMDM [2]),Activity (Mus musculus [3]),Activity (Mus musculus [4]),Activity (Mus musculus [5]),Activity [6],inhibition (BMDM [7]),inhibition (BMDM [8]),inhibition (BMDM [9]),Activity (MC3T3-E1 [10]) [%],Activity (MC3T3-E1 [11]) [%],fold change (FC) (MC3T3-E1 [12]),fold change (FC) (MC3T3-E1 [13]),Activity (MC3T3-E1 [14]),Activity (MC3T3-E1 [15]),Activity (MC3T3-E1 [16]),CC50 at 24 h [17] [µM],CC50 (AGS) [µM]
COc1ccc(/C=C/C(C)=O)cc1O,Active,Active,Active,Active,Active,Toxic,–,–,–,–,–,–,–,–,–,–,–,–
CC(=O)/C=C/c1ccc(O)c(O)c1,–,–,–,–,–,–,inactive,Active,Dose-dependent effect,100,100,1.8,2,Active,Active,Active,2800,60
